Measured values reported in article PMC5497587 (Molecular pharmaceutics, 2017).

Experiments:
[1] = cited from earlier work
[2] = test system: human and guinea pig smooth muscle tissue; conditions: cited from earlier work
[3] = test system: airway hyperresponsiveness and airway eosinophilia; conditions: cited from earlier work
[4] = test system: inflammatory cells in bronchoalveolar lavage fluid; assay: Inflammatory cells in BALF of ova s/c BALB/c mice; format: in vivo, mouse
Method in brief: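 Male BALB/c mice (5–10 wk), ova-sensitised/challenged, 10 per group; dexamethasone 4 mg/kg i.p. daily for 8 days (10% DMSO/40% propylene glycol/50% PBS); test compounds 100 mg/kg b.i.d. by gavage for 5 days. BAL with 1 ml Ca/Mg-free PBS, RBC lysis, Fc block, 30 min 4 °C antibody staining. CD45+ count gives cells/ml; CCR3+/GR1+/CD4+/CD11b+ frequencies × total; mean ± SEM versus vehicle.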

[5] = test system: GABAARs expressed on splenocytes; assay: Automated patch-clamp electrophysiology for splenocytes; format: cell-based, mouse; conditions: splenocytes from ova s/c mice

For `C#Cc1ccc2c(c1)C(c1ccccc1F)=N[C@H](C)c1c(C(=O)OCC)ncn1-2` [SH-053-2′F-R-CH3], the “blood brain barrier crossing” value [1] is given as “can cross the blood brain barrier” and the “smooth muscle relaxation ex vivo” value [2] is given as “relax human and guinea pig smooth muscle tissue”.

For `C[C@@H]1C[C@H]2[C@@H]3CCC4=CC(=O)C=C[C@]4(C)[C@@]3(F)[C@@H](O)C[C@]2(C)[C@@]1(O)C(=O)CO` [dexamethasone], the “AHR in ova s/c mice” value ([3]; dexamethasone treated ova s/c mice) is listed as “reduced AHR”, the “CD4+ T cell population in BALF” value ([4]; 4 mg/kg i.p. for 8 days) is listed as “significantly reduced” and the “CD11b+ leukocyte population in BALF” value ([4]; i.p. 4 mg/kg daily for 8 days) is listed as “as did dexamethasone treatment”. The “eosinophils (CCR3+) in BALF by flow cytometry” value ([4]; i.p. 4 mg/kg daily for 8 days) was “almost completely eliminated” and the “reduction of white blood cells in BALF” value ([4]; i.p. 4 mg/kg daily for 8 days, compared with compounds 1 and 2) was “more pronounced”.

For `C=CCc1ccc(O)c(-c2ccc(O)c(CC=C)c2)c1` [honokiol], the “AHR and lung eosinophilia” value ([3]; acute and chronic administration, ova s/c mouse asthma model) is given as “reduced AHR and lung eosinophilia”.

In the case of `NCc1cc(=O)[nH]o1` [muscimol], the “induced current change relative to current change induced by GABA” value [5] is reported as “around 50%”.
